The EternaBench riboswitch data

Tested on: MS2 coat protein
Assay: apparent Kd, MS2 coat protein; higher = weaker binding; RNA-MaP array; FMN 200 µM where present
Summary of the method: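 Stalled E. coli RNA polymerase transcribed the designs on Illumina sequencing-chip clusters. SNAP-549-labelled MS2 coat protein was titrated from 0.7 or 1.5 nM, doubling to 3 µM, without and then with constant ligand, in 100 mM Tris-HCl pH 7.5, 80 mM KCl, 4 mM MgCl2, BSA, DTT, yeast tRNA and Tween-20. Per-cluster binding curves were fitted to green signal normalised to red-channel RNA signal and control-cluster median Fmax. The apparent Kd is the median of the filtered fits.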

[1] = designed as: OFF switch for flavin mononucleotide, no ligand
[2] = ligand present: flavin mononucleotide, designed as: OFF switch for flavin mononucleotide
[3] = ligand present: flavin mononucleotide, designed as: ON switch for flavin mononucleotide
[4] = designed as: ON switch for flavin mononucleotide, no ligand

| Sequence | apparent Kd [1] [nM] | apparent Kd [2] [nM] | apparent Kd [3] [nM] | apparent Kd [4] [nM] |
| --- | --- | --- | --- | --- |
| UCGUGAAGGACAGGAUAUGGACAUGAGGAUCACCCAUGUACAUGGGAAUAUAUACUGCAUUUAUACUAGAAGGGUUACAUAAAU | 12.8 | 11.2 | – | – |
| GCAUCACAUGAGGAUCACCCAUGUCUUCGGAGCGGAGGAUAUGGUCACUGUAAACAGUGGCCAGAAGGCUGGAUGC | – | – | 25.5 | – |
| CCGGAAAGGAAGGAUAUGCUAGACGAUAGUCUAGCAGAAGGUCCUACAUGAGGAUCACCCAUGUGUCCUACCGG | 45.2 | 54.4 | – | – |
| GUAUGUAACAAGGAUAUGCCCUCGAUACGAUUUGCAGAAGGUGUUACAUGAGGAUCACCCAUGUGGCCUUGCAU | 19.4 | 74.9 | – | – |
| UUUUUUAAGUAAGGAUAUCGGUCUUAGUUAGGUCGAGAAGGUACAUGAGGAUCACCCAUGUUGUUUUUUUUUUCUUUUUUUUUU | 9.51 | 14.1 | – | – |
| UCCUCACAUGAGGAUCACCCAUGUCAGGAUAUCUGCGAGCAAUGGCCAAGGCCACUCAGGAGAAGGGACGUCAA | 16.3 | 22.3 | – | – |
| AUGAAAGUAACACAGGAUAUCCAGGAUACAACAUGAGGAUCACCCAUGUACAUACGAACGUAUAAGGAGAAGGGUGGAUGAUCUUC | – | – | 264 | 215 |
| AGAACGUCAGGAUAUCCAACAACAAGUAAAUAGAGAAGAAGGGAGAAGGGACAUGAGGAUCACCCAUGUAAGAA | 51.4 | 45.9 | – | – |
| UAUUUAAUCAUAGGAUAUAGUGUGUAAUUUGGACUAGAAGGAUGUAACAUGAGGAUCACCCAUGUGGUAAAUGGGAUACAUUCC | – | – | 132 | 125 |
| GCUGUGGCAUGAGGAUAUGGUCACCUUUGGUGACCAGAAGGCAUGUCAAUAGACAUGAGGAUCACCCAUGUAGUUAACACAGCA | – | – | 42.4 | 561 |
| GCCCGGGCAAACAUGAGGAUCACCCAUGUGUUAUACUUAAUAUAGGAUAUGUUUAUACUUUUUGGGCAGAAGGAUGGCCCGGGC | – | – | 32.4 | 35.1 |
| CUGAUGUGAGGAUAUGUGAUCUGCCUUCUAUAUAGAUGAUUACAGAAGGCACAUGAGGAUCACCCAUGUAGAUC | 74.7 | 62.6 | – | – |
| UUCAGACAUGAGGAUCACCCAUGUGAGGAUAUGAUGCAGCAGUGGUCUACGCUGUGCAUCAGAAGGCACAUGUG | 140 | 32.7 | – | – |
| AUGGAACAUGAGGAUCACCCAUGUGAGGAUAUCGUCGGCGCGCUUGAAACGAGCUGCCCGAGAAGGCACAGUGG | 160 | 238 | – | – |
| GAUUUACAUGAGGAUCACCCAUGUGAGGAUAUUGGGCUAGCAGAGUGAAUUCGCUGUCCAAGAAGGUACUGGAA | 32.6 | 32.5 | – | – |
| GUCGUGUGAGGAUAUGAUUAUUAGGCGGGAUUGCGACUGCUUCAGAAGGCACAUGAGGAUCACCCAUGUAUGAA | 11.4 | 39 | – | – |
| UUUUAUAGAACAGGAUAUGUGGGCGGGUCCGACGGGAUCCACCACAUGAGGAUCACCCAUGUGACACAGAAGGGUUCCAGAAAC | – | – | 24.2 | 474 |
| AAUAUAAAGAGCUGGUAAACUCAAACAUGAGGAUCACCCAUGUAGGAUAUCAGCACGAUAAGUGCUGAGAAGGACAUCCAGCUC | 15.9 | 15.4 | – | – |
| UAGGAGUCAGGAUAUGCGAGAGAUUGAAGUAUGGGAUGUGAGCAGAAGGGACAUGAGGAUCACCCAUGUAUGGA | 167 | 150 | – | – |

| Sequence | apparent Kd [1] [nM] | apparent Kd [2] [nM] | apparent Kd [3] [nM] | apparent Kd [4] [nM] |
| --- | --- | --- | --- | --- |
| AGGUGACAUGAGGAUCACCCAUGUCAGGAUAUAUACACUGCCGGCGUGACGCCGGCAGAUAGAAGGGACAAAAU | 15.9 | 18.4 | – | – |
| CGCUGGAACACAGGAUAUCGCACAUGCCUGAUCCAGUUAAUAUCACAUGAGGAUCACCCAUGUGGUGAGAAGGGUGUCAAGUUU | 27.1 | 47.2 | – | – |
| UUACCUUAUGAGAAGGCGAUCAUGAAACAUGAUCGAGGAUAUCAUGUAAACAUGAGGAUCACCCAUGUAUGGGUAUUAUGGUAA | – | – | 28.5 | 213 |
| CAGGUGUUAGGAUAUCGGAGAUUGAGGCAGACGGGAAUAUUCGAGAAGGAACAUGAGGAUCACCCAUGUAGUAG | 24.5 | 28.9 | – | – |
| GUCAGCUCGUGAGGAUAUACAACACUGCUUCGGCAGUGUAUUAAGAUCACAUGAGGAUCACCCAUGUAGAAGGCACGAGCUGCU | 12.9 | 276 | – | – |
| AAAAGCAGAGGAUAUACAUAAUUAUGACGAAAGUCAUAAAAACAUGAGGAUCACCCAUGUAGAAGGCUGCAAAA | 24.4 | 34.1 | – | – |
| AGAGACCUCACAGGAUAUGCUGGACUUUGUCCAGCAGAAGGGUGAAAACAUGAGGAUCACCCAUGUAUGGUCUCCAAAUUUAAC | – | – | 12.7 | 187 |
| UUUAAGCUCACAUGAGGAUCACCCAUGUCCGUUCGCCCGGACAGAAGGCACCCAUGACAAUGCGGUGAGGAUAUGUCAGCAAGG | – | – | 13.1 | 120 |
| UUUUUUUUGUGAGGAUAUACAACAUGAGGAUCACCCAUGUCAUGUUCAACAUGAGGAUCACCCAUGUAGAAGGCGCUUUUUUUU | 281 | 247 | – | – |
| AUCGUGUUAGGAUAUACACGUCGCUGGGUAGCUAGCGAUGGGUAGAAGGAACAUGAGGAUCACCCAUGUUCGGG | 178 | 188 | – | – |
| GGUGUCAUCGAGAAGGCCUCAACAUGAGGAUCACCCAUGUUGUAAUAUGGGAGGAUAUCGAUGAUACAGCUACGUUUCGUAGCA | – | – | 6.1 | 18.5 |
| UUUAUUUAGGCAGGAUAUACAUGUAUAUAUAUUUUUUUAUAUAUUAUUACAUGAGGAUCACCCAUGUAGAAGGGCCUUAUUAUA | 75.6 | 89.1 | – | – |
| CCGGGUCGGGAGGAUAUUCGGGCCCAAGGGCUUGGAGAAGGCUCGACAUGAGGAUCACCCAUGUAAGUGUAAGG | 345 | 698 | – | – |
| AGUUAGAUAGCGAUAUGAUCGAGAGAUCAUGUCGCUAAGUUUAGAAGGACAUGAGGAUCACCCAUGUAGGAUAUGGGAGUAGAA | – | – | 53.9 | 149 |
| GCCGUAAGUGUGAGGAUAUACCUAUGGAAACAUAGGUAGAAGGCACAUGAGGAUCACCCAUGUUCUUAAUCGGC | 134 | 329 | – | – |
| AAGUCGAGCGUGAGGAUAUCGUUCGAACGACAGAACGAGAAGGCACAUGAGGAUCACCCAUGUGAUUAAGUUCA | 15.8 | 18.6 | – | – |
| CAAAGUUGGUAAGGAUAUCCCACAUUAUUCUGACCCGUGCAAGCUACAUGAGGAUCACCCAUGUGGGAGAAGGUGCGGUAAAGA | 6.16 | 6.11 | – | – |
| AGGAGGUCAGGAUAUGCUGCUCGUCACUUGCGUGAUGAGUAGCAGAAGGGACAUGAGGAUCACCCAUGUAAAUA | 48.7 | 86.7 | – | – |
| GCUGGACAAGGAUAUACAUAACGUGCUUCGGCACGAGAUCUACAUGAGGAUCACCCAUGUAGAAGGUGUCCAGC | 14.8 | 29.2 | – | – |

| Sequence | apparent Kd [1] [nM] | apparent Kd [2] [nM] | apparent Kd [3] [nM] | apparent Kd [4] [nM] |
| --- | --- | --- | --- | --- |
| AUGUUACAUGAGGAUCACCCAUGUCAGGAUAUCUAUCAUAGCAUAGAAAUAUGCGGGUAGAGAAGGGACUAUCC | 15.4 | 13.8 | – | – |
| UUUUACGGAGGAUAUACAUUUUUUUUAUUAUCCUCAUUAUUACAUGAGGAUCACCCAUGUAGAAGGCCGAUUUU | 42.6 | 173 | – | – |
| UUUUAGGAAGGAUAUACAUUUUUUUUAUUAUCCUCAUUAUUACAUGAGGAUCACCCAUGUAGAAGGUCCAUUUU | 172 | 137 | – | – |
| UGAGGACAUGAGGAUCACCCAUGUAAGGAUAUGCGGAGAGUUUGGAGAGGUUGAGGAGGCAGAAGGUACGGGAU | 155 | 79.1 | – | – |
| UUGAUACAUACCUCCAUAAACAUGAGGAUCACCCAUGUAAGUGAGGAUAUAGAUUGUUUAGUAUACUAGAAGGCACUUAGAUAU | 13.1 | 11.9 | – | – |
| GAUAGGACAGAGAAGGUACGUGCUAGAGAUACUAGCAAAAUUUCCUCACAUGAGGAUCACCCAUGUAAGGAUAUCUGUCCUAUC | 4.44 | 4.8 | – | – |
| GUGCAGAUGUAAGGAUAUCGACUGGAAUACAGUCGAGAAGGUACAUGAGGAUCACCCAUGUAAAUGAAAGAUAAUAAACUGCAC | 15.3 | 26.1 | – | – |
| AGAAAACAGGAGAAGGGCCCACGUGAACCUCCAUAUCUGCGAAACAUGAGGAUCACCCAUGUGAGGCAGGAUAUCCAAUUACUU | 9.32 | 38.7 | – | – |
| GACAUGAGGAUCACCCAUGUCCCUCCAGAAGGCUGGCGCGCGAAACCGAUCUCGGUUCCGGGCACAGAGGAUAUGGGCGGUUGG | – | – | 26.1 | 198 |
| GUGUACAGAGGAUAUACUCGAAUCUAGCGAAGCUAGGUUUGACAUGAGGAUCACCCAUGUAGAAGGCUGUACAC | 14.6 | 18.9 | – | – |
| UUGUUAUAUGUAGGAUAUGCAUAUUAUUAUUAUGCAGAAGGACAUGAGGAUCACCCAUGUAUAUUAUUGUUAUAUGUUAUAUAU | 23 | 25.4 | – | – |
| CACGGGUUAGGAUAUGCAUGGUGAAAAGACGCGAUCCUUAGACAUGAGGAUCACCCAUGUAGAAGGAACGCAAU | 18.6 | 15.9 | – | – |
| GUUGUAUUAAGUUCAUACUAUAUGAUAGAAGGUGAAAGAUAGACAUGAGGAUCACCCAUGUAAUUCAAGGAUAUGUAGUUACUC | – | – | 20.4 | 28.4 |
| AAGCUGGUAGGAUAUACUAGGGCAACUAAUGCGCCGAUAGGACAUGAGGAUCACCCAUGUAGAAGGGCCAGAAA | 80.1 | 93.1 | – | – |
| AGUUAAUAUCGAGGAUAUGUCUAGACACAUGAGGAUCACCCAUGUAUGUGUAUAGAAGGCGAUAUUAACAGCAUGUUACAUGCU | – | – | 16.4 | 42.9 |
| CGCUCAAUAGAGAAGGAAAGAAUCAGAAGGCGUUACAUGAGGAUCACCCAUGUUUUGUAUAGUAACGAGGAUAUGAUAUGAGCG | 18.9 | 15.3 | – | – |
| UUAAAUCAUGUAGGAUAUGCAUGGCGAAGCUACGCAGAAGGACAUGAGGAUCACCCAUGUUCAAGCUACCGAGUUCGGUGGCAA | 23.3 | 148 | – | – |
| GUCAGCUCGUGAGGAUAUACAUCACUGCUUCGGCAGUGUAUUAAGACAACAUGAGGAUCACCCAUGUAGAAGGCACGAGCUGAU | 16.9 | 20.4 | – | – |
